Results on seven molecules are retold here after ChEMBL document CHEMBL1149155, “Development of a new radioligand, N-(5-fluoro-2-phenoxyphenyl)-N-(2-[18F]fluoroethyl-5-methoxybenzyl)acetamide, for pet imaging of peripheral benzodiazepine receptor in primate brain” (J Med Chem, 2004).

Data set [1] is filed under the species Mus musculus. The data set can be described thus: Compound was tested for radioactivity level in mice adrenal glands (Compound is radiolabeled). As to conditions: in vivo; call rule not given here. Type of data set: ADME, organism-based, Adrenal gland. A digest of the protocol: (§1)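 Male ddY mice (30–40 g, 9 weeks) given 18F-ligand in saline (average 8 MBq) via tail vein; four per time point killed at 5, 15, 30, 60, 120 min. Brain, liver, lung, heart, kidney, adrenal, bone and blood weighed and gamma-counted; decay-corrected %ID/g wet tissue.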

The species named for data set [2] is Mus musculus. Nature of the data set: Compound was tested for radioactivity level in mice brain (Compound is radiolabeled); 2.2-4.9% ID/g. As to conditions: in vivo. The format is ADME, organism-based. The method in brief:
as §1

Data set [3] is filed under the species Mus musculus. Nature of the data set: Compound was tested for radioactivity level in mice kidney (Compound is radiolabeled). As to conditions: in vivo. The format is ADME, organism-based. The method in brief:
as §1

The species named for data set [4] is Mus musculus. The data set can be described thus: Compound was tested for radioactivity level in mice lungs (Compound is radiolabeled). To be noted: in vivo. Type of data set: ADME, organism-based. A digest of the protocol: as §1
Data set [5] is filed under the species Mus musculus. The data set can be described thus: Compound (0.09% dose/g) was tested for accumulation in mice bone (Compound is radiolabeled) after 120 min; No increase. The format is ADME, organism-based, Bone element. To be noted: in vivo, 2 h. The method in brief: as §1
Data set [6] in a line: Half life was determined. To be noted: rat. Type of data set: ADME.
In data set [7] the target is GABA-A receptor; anion channel. Nature of the data set: In vitro inhibition of [11C]flumazenil binding to GABA-A central benzodiazepine receptor of rat brain. The method in brief: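 Rat brain sagittal cryosections (20 μm, male Sprague-Dawley) preincubated 20 min at 25 °C in 50 mM Tris-HCl pH 7.4, then incubated 30 min at 37 °C with [11C]flumazenil (1 nM) and compound 0.1–1000 nM; nonspecific binding defined with 10 μM flumazenil. Cerebellum radioactivity read by imaging plate; probit-derived IC50 converted to Ki; n = 3.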

Data set [8] concerns the target Translocator protein (Rattus norvegicus, UniProt P16257). Nature of the data set: In vitro inhibition of [11C]2 binding to Peripheral benzodiazepine receptor (PBR) in rat brain. Type of data set: tissue-based.
A short description of data set [9]: Partition coefficient of the compound. Type of data set: physicochemical. To be noted: octanol/water. The method in brief: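 LogD measured by shake-flask partition between phosphate buffer (pH 7.4) and octanol; mean of n = 3.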
For data set [10], the species on record is Mus musculus. Nature of the data set: Compound (0.31% dose/g) was tested for accumulation in mice bone (Compound is radiolabeled) after 30 min; Low increase. The format is ADME, organism-based. As to conditions: in vivo, 0.5 h. The method in brief:
as §1

The species named for data set [11] is Mus musculus. The data set can be described thus: Compound was tested for radioactivity level in mice heart (Compound is radiolabeled). To be noted: in vivo. Type of data set: ADME, organism-based. The method in brief:
as §1

The target in data set [12] is GABA-A receptor; anion channel. Nature of the data set: Inhibition of [11C]flumazenil binding to GABA-A central benzodiazepine receptor of monkey brain.
For data set [13], the target named is Translocator protein (Homo sapiens, UniProt P30536). Nature of the data set: Binding affinity for Peripheral benzodiazepine receptor compared to [11C]2 in monkey brain (No affinity). Further details: species or system Cercopithecidae. As to conditions: target entry is the homologue from another species.
Chain of Translocator protein (Homo sapiens, UniProt P30536) (P30536 whole entry): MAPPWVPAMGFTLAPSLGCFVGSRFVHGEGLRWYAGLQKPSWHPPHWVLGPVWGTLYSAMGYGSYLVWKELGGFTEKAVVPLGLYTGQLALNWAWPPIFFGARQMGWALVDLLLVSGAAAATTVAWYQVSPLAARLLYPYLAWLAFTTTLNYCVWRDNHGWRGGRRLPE

Chain of Translocator protein (Rattus norvegicus, UniProt P16257) (P16257 whole entry, looked up): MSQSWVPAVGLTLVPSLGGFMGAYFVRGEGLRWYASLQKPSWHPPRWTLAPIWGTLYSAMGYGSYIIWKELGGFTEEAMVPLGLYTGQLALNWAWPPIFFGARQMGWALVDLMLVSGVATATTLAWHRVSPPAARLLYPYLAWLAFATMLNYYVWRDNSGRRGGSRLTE

Usually Ki stands for a measure of affinity in units of concentration, obtained from inhibition or displacement. In general, logD refers to lipophilicity at a set pH, counting ionised and neutral species. On to `COc1ccc(OCCF)c(CN(C(C)=O)c2cc(F)ccc2Oc2ccccc2)c1`, for which the Radioactivity level was above 5% in data set [1]; below 4.9% in data set [2]; above 5% in [3]; above 5% in data set [4]; above 5% in data set [11]. Moreover, the results for the Activity entry in data set [5] and in data set [10] were “Not Active” and “Partially active”, respectively. This molecule also showed a T1/2 in data set [6] of 1.83 h. Further, the Ki in [7] was above 1000 nM; in data set [8], 0.078 nM. The molecule further returned a logD in data set [9] of 3.81.

As to `COc1ccc(OCCOS(=O)(=O)c2ccc(C)cc2)c(CN(C(C)=O)c2cc(F)ccc2Oc2ccccc2)c1`, the Ki in [7] is above 1000 nM; in data set [8], 18.1 nM. Further, the logD in [9] was determined as 4.65.

With `COc1ccc(OC)c(CN(C(C)=O)c2cc(F)ccc2Oc2ccccc2)c1`, the Ki in [7] is above 1000 nM; in data set [8], 0.16 nM. In addition, the logD in [9] amounted to 3.65.

`COc1ccc(OCF)c(CN(C(C)=O)c2cc(F)ccc2Oc2ccccc2)c1`: the Radioactivity level in data set [1], in [3], in data set [4] and in data set [11] was above 5% each time. Besides, the Activity in data set [5] came out at 5.6%. This molecule also yielded a T1/2 in data set [6] of 1.83 h. Moreover, the Ki in data set [7] was above 1000 nM; in [8] it was 0.17 nM. This molecule showed a logD in [9] of 3.7.

On to `COc1ccc(OCI)c(CN(C(C)=O)c2cc(F)ccc2Oc2ccccc2)c1`, for which the Ki in [7] is above 1000 nM; in [8] it was 4.8 nM. Besides, the logD in [9] stood at 4.02.

As a reminder, the IC50 is the concentration needed to halve the response being measured. `CC(=O)Nc1cc(F)ccc1Oc1ccccc1`: the IC50 in data set [12] is above 10000 nM; in data set [13] it was “Not Active”.

As for `CCC(C)N(C)C(=O)c1cc2ccccc2c(-c2ccccc2Cl)n1` (stereo not drawn) [PK-11195], the Ki in [7] is above 1000 nM. The logD in [9] was determined as 2.78.
